This note sets out measurements from ChEMBL document CHEMBL4622986, “Synthesis and Anti-HCV Activity of Sugar-Modified Guanosine Analogues: Discovery of AL-611 as an HCV NS5B Polymerase Inhibitor for the Treatment of Chronic Hepatitis C” (J Med Chem, 2020).

SMILES strings stand for the structures.

Data set [1] is described as follows: Cytotoxicity against human HeLa cells incubated for 8 days by cellTiter-Glo assay. In kind it is cell-based. The essentials: (§1)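 Cells (1×10^5/well) on collagen I-coated wells, first kept 8 days in recommended medium without drug, then exposed to compound for 8 days with refeeding every other day. Viability read by CellTiter-Glo luminescence; CC50 derived by curve fitting.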

The nature of data set [2]: Cytotoxicity against human U937 cells incubated for 8 days by cellTiter-Glo assay. The data set is classed as cell-based, U-937. The method in brief:
as §1

The nature of data set [3]: Selectivity index, ratio of CC50 for human HuH7 cells infected with HCV con1 subgenomic replicon to EC50 for HCV con1 subgenomic replicon. The data set is classed as toxicity. To be noted: read-out: Ratio CC50/EC50. The method in brief: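 Ratio of CC50 (CellTiter-Blue viability after 3 days) to EC50 (HCV RNA by QRT-PCR). Both were measured in Huh-7 Con1 subgenomic replicon cells in DMEM with 2% FBS and 0.5% DMSO at 37 °C.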

Data set [4] can be described thus: Prodrug activation in human hepatocytes assessed as nucleoside monophosphate metabolite formation per million cells incubated for 24 hrs. The data set is classed as ADME, cell-based, Hepatocyte. The method in brief: (§2)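 Primary human hepatocytes (1.5-2 million cells/well) acclimated overnight at 37 °C, 5% CO2, then incubated 24 h with 50 μM extracellular compound. Cells washed with cold 0.9% NaCl and lysed in 70/30 methanol/water. Extract dried and reconstituted, then analysed by LC-MS/MS with an internal standard; reported as pmol per million cells.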

A short description of data set [5]: Prodrug activation in human hepatocytes assessed as [[(2S,3S,4R,5R)-5-(2-amino-6-oxo-1H-purin-9-yl)-2,4-difluoro-3-hydroxy-4-methyl-tetrahydrofuran-2-yl]methoxy-hydroxy-phosphoryl]phosphono hydrogen phosphate metabolite formation per million cells at 50 uM incubated for 24 hrs by LC-MS/MS analysis. The data set is classed as ADME, cell-based, Hepatocyte. The essentials: as §2

Data set [6] is described as follows: Prodrug activation in human hepatocytes assessed as half life of [[(2S,3S,4R,5R)-5-(2-amino-6-oxo-1H-purin-9-yl)-2,4-difluoro-3-hydroxy-4-methyl-tetrahydrofuran-2-yl]methoxy-hydroxy-phosphoryl]phosphono hydrogen phosphate metabolite at 50 uM incubated for 24 hrs followed by medium replacement measured after 6 hrs by LC-MS/MS analysis. The data set is classed as ADME, cell-based, Hepatocyte. The essentials: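 Primary human hepatocytes acclimated overnight at 37 °C, 5% CO2, then given 50 μM compound for 24 h. Medium replaced with blank medium and cells sampled at 0, 3, 6, 10, 24 and 48 h. Cells washed with cold saline and lysed in 70/30 methanol/water; NTP measured by LC-MS/MS. Half-life obtained by first-order fit of the terminal phase (n = 3).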

A short description of data set [7]: Cytotoxicity against human HuH7 cells incubated for 8 days by cellTiter-Glo assay. In kind it is cell-based, Huh-7. The essentials:
as §1

Data set [8] can be described thus: Prodrug activation in human hepatocytes assessed as [[(2S,3S,4R,5R)-5-(2-amino-6-oxo-1H-purin-9-yl)-2,4-difluoro-3-hydroxy-4-methyl-tetrahydrofuran-2-yl]methoxy-hydroxy-phosphoryl]phosphono hydrogen phosphate metabolite formation at 0.5 to 50 uM incubated for 24 hrs by LC-MS/MS analysis. In kind it is ADME, cell-based, Hepatocyte. The method in brief:
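Primary human hepatocytes from three donors, acclimated overnight at 37 °C, 5% CO2, incubated 24 h across a range of extracellular compound concentrations. Cells washed with cold saline and lysed in 70/30 methanol/water. Intracellular NTP measured by negative-ion LC-MS/MS against standards spiked into untreated hepatocyte lysate; mean ± standard deviation reported.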

The nature of data set [9]: Cytotoxicity against human MT4 cells incubated for 8 days by cellTiter-Glo assay. The data set is classed as cell-based. The essentials:
as §1

A short description of data set [10]: Cytotoxicity against human A549 cells incubated for 8 days by cellTiter-Glo assay. The data set is classed as cell-based. The method in brief: as §1
Data set [11] in a line: Cytotoxicity against human HuH7 cells infected with HCV con1 subgenomic replicon assessed as reduction in cell viability measured after 3 days by CellTiter-blue cell viability assay. The data set is classed as cell-based, Huh-7. The method in brief: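 Run in the replicon-bearing Huh-7 cells under the same settings as the antiviral read (DMEM, 2% FBS, 0.5% DMSO, no G418, 37 °C). After 3 days of treatment, viability was read with CellTiter-Blue and CC50 was derived by curve fitting.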

The nature of data set [12]: Prodrug activation in human hepatocytes assessed as time at which [[(2S,3S,4R,5R)-5-(2-amino-6-oxo-1H-purin-9-yl)-2,4-difluoro-3-hydroxy-4-methyl-tetrahydrofuran-2-yl]methoxy-hydroxy-phosphoryl]phosphono hydrogen phosphate metabolite formation reached steady state at 10 uM incubated for 2 to 72 hrs by LC-MS/MS analysis. The data set is classed as ADME, cell-based, Hepatocyte. The essentials:
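Primary human hepatocytes acclimated overnight at 37 °C, 5% CO2, then continuously incubated with 10 μM compound and sampled over 2-72 h. Cells washed with cold saline and lysed in 70/30 methanol/water. Intracellular NTP quantified by negative-ion LC-MS/MS against standards spiked into untreated hepatocyte lysate.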

Data set [13] is described as follows: Cytotoxicity against human HepG2 cells incubated for 8 days by cellTiter-Glo assay. In kind it is cell-based. The essentials: as §1
Data set [14] is described as follows: Prodrug activation in human hepatocytes assessed as [[(2S,3S,4R,5R)-5-(2-amino-6-oxo-1H-purin-9-yl)-2,4-difluoro-3-hydroxy-4-methyl-tetrahydrofuran-2-yl]methoxy-hydroxy-phosphoryl]phosphono hydrogen phosphate metabolite formation after 24 to 48 hrs by LC-MS/MS analysis. The data set is classed as ADME, cell-based, Hepatocyte.
In another data set the test system is Hepatitis C virus. Nature of the data set: Antiviral activity against HCV con1 subgenomic replicon infected in human HuH7 cells assessed as reduction in viral RNA level by qRT-PCR analysis. The data set is classed as functional, organism-based, Hepacivirus hominis. To be noted: isolate Con1, Huh-7. The method in brief: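 Huh-7 cells carrying a subgenomic Con1 HCV replicon (neomycin phosphotransferase, kept under 0.25 mg/ml G418) were exposed to serially diluted compound in DMEM with 2% FBS and 0.5% DMSO, without G418, at 37 °C. Total RNA was extracted and HCV RNA copies were measured by multiplex QRT-PCR (Taqman). EC50 was obtained by 4-parameter curve fit.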

Data set [15] is described as follows: Prodrug activation in Beagle dog assessed as [[(2S,3S,4R,5R)-5-(2-amino-6-oxo-1H-purin-9-yl)-2,4-difluoro-3-hydroxy-4-methyl-tetrahydrofuran-2-yl]methoxy-hydroxy-phosphoryl]phosphono hydrogen phosphate metabolite formation in liver at 9.69 mg/kg, po measured at 4 hrs post dose by LC-MS/MS analysis. The data set is classed as ADME, organism-based, Canis lupus familiaris. To be noted: in vivo. The method in brief:
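Male non-naïve beagle dogs (n=2 per time point), fasted overnight, single oral dose of 9.69 mg/kg (5 mg/kg parent nucleoside equivalent) as a solution in 40% PEG400 in water. Animals anesthetized with pentobarbital before liver collection. Liver NTP measured by negative-ion LC-MS/MS against standards spiked into blank liver homogenate.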

Consider `CCOc1nc(N)nc2c1ncn2[C@@H]1O[C@](F)(COP(=O)(N[C@@H](C)C(=O)OC(C)C)Oc2ccccc2)[C@@H](O)[C@@]1(C)F` (stereo partly specified), for which the CC50 at 192 h in data set [1] is greater than 100 µM; in data set [2] it was 10 µM; in data set [7], greater than 100 µM; in data set [9], 92 µM; in data set [10], greater than 100 µM; in [13], greater than 100 µM. The selectivity ratio in data set [3] was greater than 7000. Further, the Drug metabolism in data set [4] is 89 pmol; in [5] it was 271 pmol; in data set [8], “Metabolite_Detected”; in [14], “Metabolite_Notdetected”; in data set [15] it was 11.2 µM. Besides, the t1/2 in [6] was determined as 11.2 h. In addition, the CC50 at 72 h in data set [11] was greater than 100 µM. The Time in [12] was in the range of 2 to 16 h. For the same compound, the EC50 in the data set with Hepatitis C virus turned out to be 0.014 µM.
